Experimental data collected from several papers.
Lines come from different studies, so protocols differ. Values after ≈ are worked out from the molar mass of the structure shown.

Compound	tested on	assay	system	conditions	quantity	value
C=C1CC[C@H](O)C/C1=C/C=C1\CCC[C@]2(C)[C@@H]([C@H](C)CCCC(C)C)CC[C@@H]12	Hepatitis C virus	viral replication, inhibitor, luciferase	GETYPE2A	5 days, replicon	EC50	8.45 µM
Cc1ccc(-c2nc3ccc(C)cn3c2CC(=O)N(C)C)cc1	Mycobacterium kansasii	microbial growth	–	6 days	MIC	> 50 µM
COc1cccc2c1C(=O)c1c(O)c3c(c(O)c1C2=O)C[C@@](O)(C(=O)CO)C[C@@H]3O[C@H]1C[C@H](N)[C@H](O)[C@H](C)O1	SK-MEL	cell growth or viability	–	48 h	IC50	1.1 µg/mL
COC(=O)c1cc(-c2cccc(NC(=S)Nc3ccccc3Cl)c2)on1	Acinetobacter baumannii	microbial growth, broth dilution	BAA1605	–	MIC	> 64 µg/mL
Cl.O[C@]12C=C(c3nccc4c3[nH]c3ccccc34)[C@@H]3CCN(CCCC/C=C\CC1)C[C@@]31C[C@@H]3/C=C\CCCCN3[C@H]12	SK-MEL	cell growth or viability, neutral red	–	48 h	IC50	0.57 µg/mL
N#CC(C#N)=NNc1cccc(Cl)c1	human Hepatocyte	cell growth or viability	–	–	IC50	4.81 µM
C1COCCN1.COc1ccc(/C=C\c2cc(I)c(OC)c(I)c2)cc1OP(=O)(O)O	BXPC-3	cell growth or viability, SRB	–	48 h	GI50	0.35 µg/mL
Cl.Oc1cccc2c1[nH]c1c(C3=CC4(O)CC/C=C\CCCCN5CCC3C3(CC6/C=C\CCCCN6C43)C5)nccc12 (single isomer, unassigned; (+))	SK-MEL	cell growth or viability, neutral red	–	48 h	IC50	0.78 µg/mL
COc1c(C)c2c(c(O)c1C/C=C(\C)CCC(=O)O)C(=O)OC2	Enterovirus B	viral replication, inhibitor	Vero, B4	–	EC50	> 100 µM
COC(=O)c1cc(-c2cccc(NC(=S)NC3CCCCC3)c2)on1	Acinetobacter baumannii	microbial growth, broth dilution	BAA1605	–	MIC	> 64 µg/mL
CC1CC(C)(C)CC2(C1)SC(C)C(=O)N2NC(=O)c1[nH]c2ccc(Cl)cc2c1-c1ccccc1 (stereo not shown)	Enterovirus B	viral replication, inhibitor	Vero, B4	–	EC50	> 100 µM
COc1ccc2[nH]cc(CCNc3nccc(Nc4cccc5c4ccn5C)n3)c2c1	BXPC-3	cell growth or viability, fluorescence	–	72 h	IC50	0.008 µM
CO[C@H]1/C=C/O[C@@]2(C)Oc3c(C)c(O)c4c(O)c(c(/C=N/N5CCN(C)CC5)c(O)c4c3C2=O)NC(=O)/C(C)=C\C=C\[C@H](C)[C@H](O)[C@@H](C)[C@@H](O)[C@@H](C)[C@H](OC(C)=O)[C@@H]1C	Mycobacterium kansasii	microbial growth	–	6 days	MIC	< 0.78 µM
CN[C@@H]1[C@H](O)[C@H](NC)[C@H]2O[C@@]3(O)C(=O)C[C@@H](C)O[C@H]3O[C@@H]2[C@H]1O	Proteus mirabilis	microbial growth, broth dilution	ATCC25933	–	MIC	> 200 µg/mL
COC(=O)c1cc(-c2cccc(NC(=O)Nc3ccc(C(F)(F)F)cc3)c2)on1	Acinetobacter baumannii	microbial growth, broth dilution	BAA1605	–	MIC	> 64 µg/mL
COc1ccc(/C=C\c2cc(F)c(OC)c(OC)c2)cc1O	BXPC-3	cell growth or viability, SRB	–	48 h	GI50	0.745 µg/mL (≈ 2.45 µM)
